Experimental data as given in ChEMBL document CHEMBL1155931, “Sulfur-substituted naphthalimides as photoactivatable anticancer agents: DNA interaction, fluorescence imaging, and phototoxic effects in cultured tumor cells” (Bioorg Med Chem, 2008).
Activity calls are given as the source filed them. The rule behind the calls is not given here.

Columns and labels:
HT-29 [1] = test: Antiproliferative activity against human HT29 cells after 24 hrs of drug exposure followed by 48 hrs incubation in drug free media; format: functional, cell-based
Procedure, shortened: (§1)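 Cells grown in MEM with 10% FCS at 37 °C, 5% CO2. Seeded for 48 h (HT-29) or 72 h (MCF-7) before drug. Graded concentrations were tested in six replicates. Continuous runs lasted 72 h (HT-29) or 96 h (MCF-7). Short runs used 24 h drug, then drug-free medium, optionally irradiated 20 min at 366 nm (4 W lamp, 5 cm). Biomass read by crystal violet. IC50 is the mean of ≥2 independent experiments.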

DNA [2] = test: Binding affinity to calf thymus DNA assessed as change in melting temperature at concentration of 0.1 [compound]/[DNA]; format: nucleic-acid assay; conditions: Bos taurus
Procedure, shortened: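 CT DNA at 200 µM nucleotide with compound at 20 µM in 10 mM phosphate buffer, pH 7.2, 1% DMSO. Melting followed at 260 nm in 1 °C steps. Tm taken as the midpoint from first-derivative curves. ΔTm accurate within ±1 °C.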

HT-29 [3] = test: Antiproliferative activity against human HT29 cells after 24 hrs of drug exposure followed by irradiation at 366 nanometer for 20 mins and subsequent incubation of 48 hrs in drug free media; format: functional, cell-based; conditions: HT-29, light or radiation study; procedure, shortened: as §1
MCF7 [4] = test: Antiproliferative activity against human MCF7 cells after 24 hrs of drug exposure followed by 72 hrs incubation in drug free media; format: functional, cell-based; procedure, shortened: as §1
HeLa = test: Reduction of topoisomerase 2alpha protein level in human HeLa cells by Western blotting; format: functional, cell-based
MCF7 [5] = test: Antiproliferative activity against human MCF7 cells after 24 hrs of drug exposure followed by irradiation at 366 nanometer for 20 mins and subsequent incubation of 72 hrs in drug free media; format: functional, cell-based; conditions: MCF7, light or radiation study; procedure, shortened: as §1
DNA [6] = test: Binding affinity to calf thymus DNA assessed as decrease in helical B conformation at 245 nanometer wavelength by circular dichroism; format: nucleic-acid assay; conditions: Bos taurus
Procedure, shortened: (§2)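 CD spectra of CT DNA (200 µM nucleotide) after 60 min incubation with 20 µM compound. Recorded after equilibration, when ellipticity no longer changed. DNA concentration set by ε260 = 6600 M^-1 cm^-1.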

HT-29 [7] = test: Antiproliferative activity against human HT29 cells after 72 hrs by crystal violet staining; format: functional, cell-based; conditions: HT-29, 72 h; procedure, shortened: as §1
MCF7 [8] = test: Antiproliferative activity against human MCF7 cells after 96 hrs by crystal violet staining; format: functional, cell-based; conditions: MCF7, 96 h; procedure, shortened: as §1
Escherichia coli = test: Induction of photocleave of Escherichia coli pBR322 DNA after irradiation for 2 hrs at 265 nanometer; conditions: in the assay text read “365 nanometer” for “265 nanometer”
Procedure, shortened: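 pBR322 supercoiled plasmid (0.25 µg) in Tris–HCl pH 7.5 with compound at 50 µM (DMSO stock). Irradiated 2 h at 365 nm (8 W, 10 cm). Run on 1% agarose, ethidium bromide stain. Nicked/linear DNA quantified as percentage of total, mean of two experiments.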

DNA [9] = test: Binding affinity to calf thymus DNA assessed as increase in base stacking at 275 nanometer wavelength by circular dichroism; format: nucleic-acid assay; conditions: Bos taurus; procedure, shortened: as §2

Structure (SMILES) | IC50 (HT-29 [1]) [µM] | ΔTm (DNA [2]) [°C] | IC50 (HT-29 [3]) [µM] | IC50 (MCF7 [4]) [µM] | IC50 (MCF7 [5]) [µM] | Activity (DNA [6]) | IC50 (HT-29 [7]) [µM] | IC50 (MCF7 [8]) [µM] | Activity (Escherichia coli) | Activity (DNA [9]) | Activity (HeLa)
CN(C)CCN1C(=O)c2cccc3c(Sc4nc5ccccc5s4)ccc(c23)C1=O | 5.5 | 3 | 1.8 | 7.3 | 2.4 | – | 4.4 | 2.7 | Active | – | Active
CN(C)CCN1C(=O)c2cccc3c2c(cc2c4ccccc4sc32)C1=O | 0.23 | – | 0.21 | 0.17 | 0.18 | – | 0.62 | 0.2 | – | – | Active
CN(C)CCN1C(=O)c2cccc3cccc(c23)C1=O | 7.2 | 6 | 5.3 | 11.6 | 11.3 | – | 3.5 | 4.5 | Active | – | Active
CN(C)CCN1C(=O)c2cccc3c(Sc4ccccc4N)ccc(c23)C1=O | 2.8 | 9 | 2.8 | 4.8 | 4.9 | Active | 2.9 | 2.6 | Active | – | Active

Second part, led by results:

IC50 (HT-29 [1]) [µM] | ΔTm (DNA [2]) [°C] | IC50 (HT-29 [3]) [µM] | IC50 (MCF7 [4]) [µM] | IC50 (MCF7 [5]) [µM] | Activity (DNA [6]) | IC50 (HT-29 [7]) [µM] | IC50 (MCF7 [8]) [µM] | Activity (Escherichia coli) | Activity (DNA [9]) | Structure (SMILES) | Activity (HeLa)
2.2 | 8 | 2.5 | 4.5 | 4.3 | Active | 1.9 | 4.4 | Active | Active | CCSc1ccc2c3c(cccc13)C(=O)N(CCN(C)C)C2=O | Active
> 50 | 2 | > 50 | > 50 | > 50 | – | – | > 50 | Active | – | CCSc1ccc2c3c(cccc13)C(=O)N(CCS)C2=O | –
4.8 | 7 | 1.3 | 6.7 | 1.7 | Active | 4.1 | 3.4 | Active | Active | CN(C)CCN1C(=O)c2cccc3c(SCc4ccccc4)ccc(c23)C1=O | inactive
4.3 | 8 | 3 | 5.7 | 4 | Active | 4.6 | 2.6 | Active | Active | CCCCSc1ccc2c3c(cccc13)C(=O)N(CCN(C)C)C2=O | inactive
